m-calpain inh – inhibitors of pig calpain II; purified calpain II, fluorogenic peptide substrate, 30 min; inhibition, % at 16 µM; 220,000 compounds, 0.37% hits; AID 1236;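 active = inhibition above about 50%, limit read from the data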
KLK5 inh – inhibitors of human kallikrein 5. inhibition, % at 5 µM. Q9Y337. recombinant hK5, fluorogenic AMC substrate cleavage. 210,000 compounds, 0.59% hits;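 active = inhibition of 40% or more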;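 also: 0% = enzyme controls without compound and 100% = no-enzyme blanks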
FXIIa inh – blocks human coagulation factor XIIa protease activity | inhibition, % at 5 µM | AID 800 | purified FXIIa, Boc-QGR-AMC fluorogenic substrate, 2 h | 220,000 compounds, 0.3% hits | P00748; in the data active = inhibition above about 40%;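 also: 0% = enzyme with no compound and 100% = blank without enzyme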
Target sequence (P00748 20-372 limits assumed): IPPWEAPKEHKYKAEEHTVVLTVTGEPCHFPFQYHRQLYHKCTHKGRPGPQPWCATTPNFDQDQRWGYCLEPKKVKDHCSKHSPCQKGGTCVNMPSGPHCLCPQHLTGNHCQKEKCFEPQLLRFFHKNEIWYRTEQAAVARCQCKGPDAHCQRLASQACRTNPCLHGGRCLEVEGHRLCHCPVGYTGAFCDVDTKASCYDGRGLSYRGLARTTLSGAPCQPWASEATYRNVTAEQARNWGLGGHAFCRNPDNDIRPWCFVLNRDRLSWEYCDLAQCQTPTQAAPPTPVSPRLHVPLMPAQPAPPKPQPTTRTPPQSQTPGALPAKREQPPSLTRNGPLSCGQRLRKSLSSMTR
Target sequence (P00748 373-615 limits assumed): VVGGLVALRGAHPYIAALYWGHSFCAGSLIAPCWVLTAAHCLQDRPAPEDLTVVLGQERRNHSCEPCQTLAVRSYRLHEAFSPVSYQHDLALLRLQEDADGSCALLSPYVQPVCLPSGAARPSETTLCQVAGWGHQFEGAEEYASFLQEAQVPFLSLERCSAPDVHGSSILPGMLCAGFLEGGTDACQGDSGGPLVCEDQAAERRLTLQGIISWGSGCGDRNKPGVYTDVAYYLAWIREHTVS
FXIa inh – blocks human coagulation factor XIa protease activity | P03951 | purified FXIa, Boc-Glu-Ala-Arg-AMC fluorogenic substrate | inhibition, % at 5 µM | 220,000 compounds, 0.14% hits | AID 798;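 active = inhibition of at least 40%; inactive = inhibition below 40%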;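 also: fluorescence of freed AMC excited at 355 nm; 0% = enzyme without compound and 100% = no enzyme blank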
Thrombin inh – blocks human thrombin protease activity | alpha-thrombin, Boc-VPR-AMC fluorogenic substrate cleavage | inhibition, % at 5 µM | 220,000 compounds, 0.26% hits;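 active = inhibition at or above 40%; inactive = inhibition below 40%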;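 also: 0% = enzyme with no compound and 100% = wells without enzyme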
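Test system: human alpha-thrombin; medium: pH 7.5 Tris-saline with Tween 20; times: reaction at room temperature; signal: AMC fluorescence at 355 nm excitation and 460 nm emission; also added: Boc-VPR-AMC substrate, 15 µM final; dosing: one concentration per compound, 5 µM, with 0.2% DMSO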
* marks the source's active call; other numbers are inactive results; nt = no result shown. This is a sample that favours compounds with a hit; in the whole collection about 1.4% have one here.

SMILES	m-calpain inh	KLK5 inh	FXIIa inh	FXIa inh	Thrombin inh
CC(C)(C)c1ccc(/C=N/NC(=S)NCc2ccccc2)cc1	-16	-9	7	4	-8
CC(=O)Nc1c(C(=O)O)[nH]c2ccccc12	-11	72*	18	7	4
CC(C)C(=O)n1nc(-c2cccnc2)nc1NCc1cccs1	9	-6	-3	13	100*
C=CCOC(=O)C1=C(C)N=C2SCCC(=O)N2C1c1cccs1 (configuration not stated)	13	9	71*	8	4
COc1ccc(C2CC(=O)C(C(c3ccc(O)cc3)C3C(=O)CC(c4ccc(OC)cc4)CC3=O)C(=O)C2)cc1 (configuration not stated)	2	50*	45*	26	34
Cc1ccc(NC(=O)CNc2ccc(OC(C)C)cc2)cc1	4	12	9	-4	-3
O=C(c1ccco1)n1nc(-c2cccnc2)nc1NCc1ccco1	-3	4	19	11	96*
O=C1CC(c2ccccc2)n2nc(NS(=O)(=O)c3ccccc3)nc2N1 (configuration not stated)	-23	-5	13	2	-1
O=C(CNCc1ccccn1)Nc1cc(C(F)(F)F)ccc1N1CCOCC1	16	39	41*	30	9
CC(C)CCNS(=O)(=O)c1ccc(-c2ccc(S(=O)(=O)NCCC(C)C)cc2)cc1	-6	-35	5	5	-12
COc1cc(CC(=O)Nc2cccc(C(F)(F)F)c2)cc(OC)c1OC	14	-3	6	5	0
CC(C)(C)Nc1c(-c2ccc(O)cc2)nc2ccc(Cl)cn12	-39	3	6	-1	-5
COc1cc2[nH]c(=S)n(CCN3CCOCC3)c(=O)c2cc1OC	19	104*	-12	8	13
CCN(CC)S(=O)(=O)c1ccc2oc(C(=O)NCc3ccc(C)cc3)c(C)c2c1	63*	-8	-1	-6	-4
O=C(CCn1ccc2ccccc21)NC1CCCc2ccccc21 (configuration not stated)	-13	-17	7	-3	-3
Cc1ccccc1-c1nnn(CC(=O)Nc2cccc(S(N)(=O)=O)c2)n1	-1	-3	10	-2	9
CC(C)(C)c1ccc(C(=O)Nc2cccc([N+](=O)[O-])c2)cc1	50*	-8	13	12	1
C=C(C)CSc1nnc(CCCCCNC(=O)OC(C)(C)C)o1	11	-2	6	-1	-2
Cc1cc(=O)n2c(n1)SCOC2	8	35	43*	21	5
NC(=O)COC(=O)c1ccc(Cl)c(S(=O)(=O)N2CCN(c3ccc(F)cc3)CC2)c1	8	45*	24	33	20
CC(C)(CO)N=Cc1c(O)[nH]c2ccccc12	-2	48*	17	4	1
COc1ccc(C(=O)Nc2ccc(Cl)cc2C(=O)NCc2ccco2)cc1OC	-43	-13	0	-2	0
CCc1ccc(NC(=O)COC(=O)CCc2nc3cc(S(=O)(=O)N(CC)CC)ccc3n2C)cc1	40	58*	6	12	39
CCOc1ccccc1/C=C(\NC(=O)c1ccccc1)C(=O)NCCC(=O)O	0	-11	17	8	-3
CCCCOC(=O)Sc1nc2ccccc2o1	-26	-50	13	2	46*
SMILES	m-calpain inh	KLK5 inh	FXIIa inh	FXIa inh	Thrombin inh
CCCc1cc2c(cc1NC(=O)c1ccco1)OCO2	5	-25	-8	-9	-7
Cc1ccc(C(=O)N(Cc2ccccc2)C(C)(C)C)cc1C	50*	-3	-1	-6	-8
CCOC(=O)Cn1c(=O)cc(C)c2cccc(C)c21	73*	-5	2	-7	-1
O=C(NCc1ccco1)C(NS(=O)(=O)c1cccc2nsnc12)c1ccccc1 (configuration not stated)	5	1	7	-18	-3
CC1(C)CC2CC(C)(CN2CC(=O)C(C#N)c2ccccc2)C1 (configuration not stated)	-19	115*	-4	-9	3
C(/C=C/c1ccccc1)=N/N1CCN(c2ccccc2)CC1	-22	-2	19	2	-1
Cc1ccc(N=Cc2c(O)n(-c3ccc4c(c3)OCO4)c(=O)c3ccccc23)cc1	-29	2	43*	-3	1
CN1CCS/C1=C\C=C1/SC(=S)N(CC(=O)O)C1=O	64*	1	11	8	nt
Fc1cccc(Cn2cc(C(=S)N3CCCCC3)c3ccccc32)c1	66*	-7	0	-1	24
O=C(COC(=O)CC12CC3CC(CC(C3)C1)C2)Nc1cccnc1Cl	59*	-1	0	9	-6
CN(CCc1ccccn1)C(=S)NC(=O)c1ccco1	52*	-5	9	-1	-7
Cc1nc(/N=C\N(C)C)sc1C(=O)Nc1ccccc1	34	48*	14	11	25
COC(=O)CN(C)C(=O)CC1C(=O)NCCN1CC(C)(C)C (configuration not stated)	-36	-3	5	-2	-2
N=c1n(Cc2ccccc2)c2ccccc2n1CC(O)COc1ccc(Cl)cc1Cl (configuration not stated)	52*	4	11	0	-3
CCc1ccc(NS(=O)(=O)c2cccc3nonc23)cc1	-3	-2	6	0	-10
CCC(=O)N1CCN=C1SCc1ccc(Cl)cc1	5	6	16	2	5
CCC(=O)NCc1ccc2[nH]c(C)cc2c1	-14	-3	6	1	nt
Cc1nc(SCC(=O)NC(C)c2ccccc2)c2oc3ccccc3c2n1 (configuration not stated)	57*	-16	9	-5	-6
CCOC(=O)N1CCN(CC(O)COc2c(C)cccc2C)CC1 (configuration not stated)	-9	-14	23	9	4
CCCc1cc(-c2n[nH]c(=S)n2CC(C)C)cs1	50*	-22	4	-4	-8
Cc1ccc(NC(=O)c2cc(N3C(=O)C4CCCCC4C3=O)ccc2N2CCOCC2)cc1 (configuration not stated)	68*	3	6	-3	-6
Cc1c(NC(=S)/C=C2\N(C)c3ccccc3C2(C)C)c(=O)n(-c2ccccc2)n1C	30	67*	19	10	26
COc1cccc(C(=O)Nc2cccc(C(C)=O)c2)c1	23	-9	8	8	-4
COc1ccc(-c2cn3cccc(C)c3n2)cc1F	-50	41*	21	32	13
O=C(NNC(=O)c1ccc2ncccc2c1)c1ccc(Cl)cc1	8	22	17	13	7
COc1cc(CNc2nnnn2C)ccc1OCc1c(F)cccc1Cl	-24	-9	2	-4	-4
